According to ChEMBL document CHEMBL6114938, “Design, synthesis, and biological evaluation of pyrazole-ciprofloxacin hybrids as antibacterial and antibiofilm agents against Staphylococcus aureus” (RSC Med Chem, 2025):
≈ marks a conversion by molar mass, not a printed value. Calls of active or inactive are those of the source. The calls are words filed in the database; no cut-off is given here.

Columns and labels:
[1] = Cytotoxicity against human HepG2 cells assessed as reduction in cell viability incubated for 48 hrs by MTT assay; type: toxicity, cell-based
Method in brief: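 MTT viability assay in HepG2 cells seeded at 1000-4000 per well and allowed to adhere overnight. Compounds were tested at 1000-0.78 µg/mL for 48 h in fresh medium. MTT 0.5 mg/mL was added for 4 h at 37 °C, formazan was dissolved in DMSO, and absorbance was read at 570 nm.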

[2] = test system: Mycobacterium tuberculosis; assay: Antimycobacterial activity against Mycobacterium tuberculosis H37Ra ATCC 25177 assessed as inhibition of bacterial growth incubated for 10 days by liquid broth microdilution method; type: functional; settings: H37Ra ATCC 25177, 240 h, time 10 day
Method in brief: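 Log-phase H37Ra (OD₆₀₀ 0.4–0.6) was grown in 7H9 with D-pantothenic acid, amino acids, 0.2% glycerol, 0.05% Tween 80 and 10% ADS, then diluted to OD₆₀₀ 0.005 (1.0×10⁶ CFU/ml). Compounds were two-fold serially diluted in 7H9, and plates were incubated for 10 days at 37 °C in 5% CO₂. MIC was the lowest concentration without visible turbidity.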

[3] = test system: Staphylococcus aureus; assay: Antibiofilm activity against Staphylococcus aureus ATCC 29213 assessed as inhibition of biofilm formation incubated for 24 hrs by crystal violet staining based analysis; type: functional
Method in brief: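 Biofilm formation assay with inoculum at OD600 0.015 from overnight culture. Twelve two-fold dilutions (128 to 0.06 µg/ml) were made in MHB with 2% sucrose in flat-bottom polystyrene wells and incubated at 37 °C for 24 h. Wells were washed with PBS pH 7.4, fixed with methanol, stained with 0.1% crystal violet, eluted with 95% ethanol and read at A595. MBIC50 is the lowest concentration giving ≥50% inhibition versus untreated culture.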

[4] = test system: Staphylococcus aureus; assay: Antibacterial activity against Staphylococcus aureus ATCC 29213 assessed as inhibition of bacterial growth incubated for 18 to 24 hrs by two-fold serial dilution method; type: functional; settings: time 18-24 hrs
Method in brief: (§1)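 Broth microdilution in cation-adjusted Mueller Hinton broth with two-fold serial dilutions. Inoculum came from overnight cultures on Mueller Hinton agar, set to OD600 0.08-0.1 and diluted 100-fold, then added 1:1 to the compound wells. Plates were incubated at 37 °C for 18-24 h and read visually. MIC is the lowest concentration with no turbidity.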

[5] = test system: Staphylococcus aureus; assay: Potency index, ratio of ciprofloxacin MIC to test compound MIC for antibacterial activity against Staphylococcus aureus ATCC 29213; type: functional
[6] = test system: Staphylococcus aureus; assay: Antibacterial activity against one-step ciprofloxacin resistant mutant of Staphylococcus aureus ATCC 29213 assessed as inhibition of bacterial growth by liquid broth microdilution assay; type: functional
Method in brief: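 One-step ciprofloxacin-resistant mutants were raised by plating log-phase cells adjusted to 10¹⁰ CFU/ml on ciprofloxacin-containing Mueller-Hinton agar for 48 h at 37 °C, then passaging picked colonies on ciprofloxacin plates. Mutants with a more than eightfold rise in ciprofloxacin MIC were kept. MIC was read by broth microdilution: two-fold dilutions in cation-adjusted MHB, and inoculum of OD₆₀₀ 0.08–0.1 diluted hundredfold. Plates ran 18–24 h at 37 °C, and MIC was the lowest concentration with no visible turbidity.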

[7] = test system: Pseudomonas aeruginosa; assay: Antibacterial activity against Pseudomonas aeruginosa PAO1 ATCC 15692 assessed as inhibition of bacterial growth incubated for 18 to 24 hrs by two-fold serial dilution method; type: functional; settings: time 18-24 hrs; method in brief: as §1
[8] = test system: Mycobacterium tuberculosis; assay: Antimycobacterial activity against Mycobacterium tuberculosis H37Rv ATCC 27294 assessed as inhibition of bacterial growth incubated for 7 days by broth microdilution assay; type: functional; settings: H37Rv ATCC 27294, 168 h, time 7 day
[9] = test system: Staphylococcus aureus; assay: Antibacterial activity against methicillin-resistant Staphylococcus aureus assessed as inhibition of bacterial growth; type: functional
[10] = biological target: DNA gyrase (Escherichia coli) (UniProt P0AES6+P0AES4); assay: Inhibition of Escherichia coli DNA gyrase assessed as reduction in supercoiled state of plasmid using pUC19 plasmid DNA as substrate at 8XMIC incubated for 90 mins by gel electrophoresis analysis; type: protein-complex assay
[11] = test system: Staphylococcus aureus; assay: Bactericidal activity against Staphylococcus aureus ATCC 29213 assessed as log reduction in bacterial load at 1XMIC measured within 9 hrs by time-kill kinetics analysis; type: functional
Method in brief: (§2)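 Time-kill: log-phase cultures at OD600 0.005 were exposed to 1×, 4× and 8× MIC at 37 °C. Viable counts (CFU/ml) were taken by plating 10-fold serial dilutions at 2, 4, 6, 8, 10 and 24 h. Curves plot log10 CFU/ml against time over 24 h.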

[12] = test system: Staphylococcus aureus; assay: Bactericidal activity against Staphylococcus aureus ATCC 29213 assessed as log reduction in bacterial load at 4X to 8XMIC measured within 3 hrs by time-kill kinetics analysis; type: functional; method in brief: as §2
[13] = test system: Staphylococcus aureus; assay: Ratio of MIC for antibacterial activity against Staphylococcus aureus ATCC 29213 to MBIC50 for antibiofilm activity against Staphylococcus aureus ATCC 29213; type: functional
[14] = test system: Staphylococcus aureus; assay: Potency index, ratio of ciprofloxacin MBIC50 to test compound MBIC50 for antibiofilm activity against Staphylococcus aureus ATCC 29213; type: functional
[15] = test system: Staphylococcus aureus; assay: Antibacterial activity against Staphylococcus aureus NCTC 4163 assessed as inhibition of bacterial growth incubated for 18 hrs by twofold microdilution method; type: functional
[16] = test system: Staphylococcus aureus; assay: Antibacterial activity against Staphylococcus aureus ATCC 29213 assessed as inhibition of bacterial growth incubated for 18 hrs by twofold microdilution method; type: functional
[17] = test system: Escherichia coli; assay: Antibacterial activity against Escherichia coli ATCC 25922 assessed as inhibition of bacterial growth incubated for 18 hrs by twofold microdilution method; type: functional
[18] = test system: Staphylococcus aureus; assay: Antibacterial activity against Staphylococcus aureus ATCC 25923 assessed as inhibition of bacterial growth incubated for 18 hrs by twofold microdilution method; type: functional
[19] = test system: Staphylococcus aureus; assay: Antibacterial activity against Staphylococcus aureus ATCC 6538 assessed as inhibition of bacterial growth incubated for 18 hrs by twofold microdilution method; type: functional
[20] = test system: Staphylococcus aureus; assay: Bactericidal activity against Staphylococcus aureus ATCC 29213 assessed as bacterial killing at 8XMIC measured within 6 hrs by time-kill kinetics analysis; type: functional, organism-based; method in brief: as §2
[21] = test system: Staphylococcus aureus; assay: Bactericidal activity against Staphylococcus aureus ATCC 29213 assessed as log reduction in bacterial load at 4X to 8XMIC measured within 9 hrs by time-kill kinetics analysis; type: functional; method in brief: as §2

SMILES | MIC [2] [µg/mL] | MIC [4] [µg/mL] | MIC [7] [µg/mL] | further results
O=C(CN1CCN(c2cc3c(cc2F)c(=O)c(C(=O)O)cn3C2CC2)CC1)Nc1ccc(-n2ccc(-c3ccc(F)cc3)n2)cc1 | 1 (≈ 1.6 µM) | 0.125 (≈ 0.2 µM) | 32 (≈ 51.2 µM) | CC50 at 48 h [1]: > 1000 µg/mL; MBIC50 [3]: 2.7 µg/mL; Ratio [5]: 2; MIC [6]: 8 µg/mL (≈ 12.8 µM)
O=C(CN1CCN(c2cc3c(cc2F)c(=O)c(C(=O)O)cn3C2CC2)CC1)Nc1ccc(-n2ccc(-c3ccc4ccccc4c3)n2)cc1 | 1 (≈ 1.52 µM) | 1 (≈ 1.52 µM) | 2 (≈ 3.05 µM) | 
O=C(Nc1ccc(-n2ccc(-c3cc4ccccc4o3)n2)cc1)c1cc([N+](=O)[O-])cc([N+](=O)[O-])c1 |  |  |  | MIC [8]: 0.03 µg/mL (≈ 0.0639 µM)
O=C(O)c1ccc(-c2nn(-c3ccc(C(F)(F)F)cc3)cc2CNc2ccc(Br)c(C(F)(F)F)c2)cc1 |  |  |  | MIC [9]: < 1 µg/mL
O=C(CN1CCN(c2cc3c(cc2F)c(=O)c(C(=O)O)cn3C2CC2)CC1)Nc1ccc(-n2ccc(-c3ccc(Br)cc3)n2)cc1 | 16 (≈ 23.3 µM) | 32 (≈ 46.7 µM) | 128 (≈ 187 µM) | 
Cc1cc(-c2ccn(-c3ccc(NC(=O)CN4CCN(c5cc6c(cc5F)c(=O)c(C(=O)O)cn6C5CC5)CC4)cc3)n2)ccc1F | 4 (≈ 6.26 µM) | 16 (≈ 25.1 µM) | 128 (≈ 200 µM) | 
O=C(CN1CCN(c2cc3c(cc2F)c(=O)c(C(=O)O)cn3C2CC2)CC1)Nc1ccc(-n2ccc(-c3ccccc3Cl)n2)cc1 | 4 (≈ 6.24 µM) | 1 (≈ 1.56 µM) | 16 (≈ 25 µM) | 
COc1ccccc1-c1ccn(-c2ccc(NC(=O)CN3CCN(c4cc5c(cc4F)c(=O)c(C(=O)O)cn5C4CC4)CC3)cc2)n1 | 4 (≈ 6.28 µM) | 0.125 (≈ 0.196 µM) | 64 (≈ 101 µM) | CC50 at 48 h [1]: > 1000 µg/mL; inhibition [10]: Active; MBIC50 [3]: 0.02 µg/mL; Activity [11]: >=3 log10CFU/ml; Activity [12]: >=3 log10CFU/ml; Ratio [5]: 2; Ratio [13]: 6; Ratio [14]: 50; MIC [6]: 0.125 µg/mL (≈ 0.196 µM)
O=C(CN1CCN(c2cc3c(cc2F)c(=O)c(C(=O)O)cn3C2CC2)CC1)Nc1ccc(-n2ccc(-c3ccc(Cl)cc3)n2)cc1 | 64 (≈ 99.8 µM) | 1 (≈ 1.56 µM) | 128 (≈ 200 µM) | 
O=C(CN1CCN(c2cc3c(cc2F)c(=O)c(C(=O)O)cn3C2CC2)CC1)Nc1ccc(-n2ccc(-c3ccc4c(c3)OCO4)n2)cc1 | 32 (≈ 49.2 µM) | 0.5 (≈ 0.768 µM) | 64 (≈ 98.4 µM) | CC50 at 48 h [1]: > 1000 µg/mL; MBIC50 [3]: 1.84 µg/mL; MIC [6]: 32 µg/mL (≈ 49.2 µM)
O=C(O)c1cn(C2CC2)c2cc(N3CCNCC3)c(F)cc2c1=O [CIPROFLOXACIN] |  | 0.25 (≈ 0.754 µM) | 0.06 (≈ 0.181 µM) | MBIC50 [3]: 1.06 µg/mL; MIC [6]: 2 µg/mL (≈ 6.04 µM)
O=C(CN1CCN(c2cc3c(cc2F)c(=O)c(C(=O)O)cn3C2CC2)CC1)Nc1ccc(-n2ccc(-c3ccc(Cl)cc3Cl)n2)cc1 | 64 (≈ 94.7 µM) | 16 (≈ 23.7 µM) | > 128 | 
O=C(CN1CCN(c2cc3c(cc2F)c(=O)c(C(=O)O)cn3C2CC2)CC1)Nc1ccc(-n2ccc(-c3cc4ccccc4o3)n2)cc1 | 2 (≈ 3.09 µM) | 1 (≈ 1.55 µM) | 32 (≈ 49.5 µM) | 
O=C(O)c1cn(C2CC2)c2cc(N3CCN(C(=O)CCl)CC3)c(F)cc2c1=O |  |  |  | MIC [15]: 0.1 µg/mL (≈ 0.245 µM); MIC [16]: 0.1 µg/mL (≈ 0.245 µM); MIC [17]: 0.1 µg/mL (≈ 0.245 µM); MIC [18]: 0.1 µg/mL (≈ 0.245 µM); MIC [19]: 0.1 µg/mL (≈ 0.245 µM)
O=C(CN1CCN(c2cc3c(cc2F)c(=O)c(C(=O)O)cn3C2CC2)CC1)Nc1ccc(-n2ccc(-c3cccc(Cl)c3)n2)cc1 | 8 (≈ 12.5 µM) | 8 (≈ 12.5 µM) | 64 (≈ 99.8 µM) | 
COc1ccc(-c2ccn(-c3ccc(NC(=O)CN4CCN(c5cc6c(cc5F)c(=O)c(C(=O)O)cn6C5CC5)CC4)cc3)n2)cc1 | 8 (≈ 12.6 µM) | 4 (≈ 6.28 µM) | 32 (≈ 50.3 µM) | 
COc1cc(-c2ccn(-c3ccc(NC(=O)CN4CCN(c5cc6c(cc5F)c(=O)c(C(=O)O)cn6C5CC5)CC4)cc3)n2)cc(OC)c1OC | 0.5 (≈ 0.718 µM) | 0.125 (≈ 0.179 µM) | 32 (≈ 45.9 µM) | CC50 at 48 h [1]: > 1000 µg/mL; MBIC50 [3]: 0.52 µg/mL; Ratio [5]: 2; MIC [6]: 1 µg/mL (≈ 1.44 µM)
COc1cc(OC)c(-c2cc(-c3cn(-c4ccccc4)nc3-c3ccccc3)[nH]c(=N)n2)cc1OC |  |  |  | MIC [9]: 521 µM
Cc1ccc(-c2ccn(-c3ccc(NC(=O)CN4CCN(c5cc6c(cc5F)c(=O)c(C(=O)O)cn6C5CC5)CC4)cc3)n2)cc1 | 32 (≈ 51.6 µM) | 8 (≈ 12.9 µM) | 128 (≈ 206 µM) | 
O=C(CN1CCN(c2cc3c(cc2F)c(=O)c(C(=O)O)cn3C2CC2)CC1)Nc1ccc(-n2ccc(-c3ccccc3)n2)cc1 | 0.5 (≈ 0.824 µM) | 0.125 (≈ 0.206 µM) | 8 (≈ 13.2 µM) | Activity [20]: Active; CC50 at 48 h [1]: > 1000 µg/mL; MBIC50 [3]: 0.27 µg/mL; Ratio [5]: 2; MIC [6]: 0.5 µg/mL (≈ 0.824 µM)
CC/C(=C(\c1ccccc1)c1ccc(OCCN(C)C)cc1)c1ccccc1 [TAMOXIFEN] |  |  |  | CC50 at 48 h [1]: 3.7 µg/mL (≈ 9.95 µM)
NNC(=O)c1ccncc1 [ISONIAZID] | 0.034 (≈ 0.248 µM) |  |  | 
COc1cccc(-c2ccn(-c3ccc(NC(=O)CN4CCN(c5cc6c(cc5F)c(=O)c(C(=O)O)cn6C5CC5)CC4)cc3)n2)c1 | 4 (≈ 6.28 µM) | 1 (≈ 1.57 µM) | 32 (≈ 50.3 µM) | 
COc1ccc(-c2ccn(-c3ccc(NC(=O)CN4CCN(c5cc6c(cc5F)c(=O)c(C(=O)O)cn6C5CC5)CC4)cc3)n2)cc1OC | 16 (≈ 24 µM) | 0.125 (≈ 0.187 µM) | 128 (≈ 192 µM) | CC50 at 48 h [1]: ≥ 592 µg/mL; MBIC50 [3]: 0.3 µg/mL; Activity [21]: >=3 log10CFU/ml; Ratio [5]: 2; MIC [6]: 0.25 µg/mL (≈ 0.375 µM)
